In paper PMC12900291 (European journal of medicinal chemistry, 2025):
“And” between values parts separate entries of the source, which are not always exact repeats. Equal values may be shown once.

Tests used:
SERCA2a [1] = target: T1, SERCA2a (Sus scrofa, UniProt P11607); experiment: NADH-coupled enzyme-linked Ca2+-ATPase activity assay in cardiac SR vesicles; format: biochemical, porcine; settings: for Max increase (%) / Max decrease (%): Ca2+-ATPase activity, mean±SD, n=4-6; for Max increase (%): vs no compound
T1 sequence (P11607 1-997 isoform P11607-2): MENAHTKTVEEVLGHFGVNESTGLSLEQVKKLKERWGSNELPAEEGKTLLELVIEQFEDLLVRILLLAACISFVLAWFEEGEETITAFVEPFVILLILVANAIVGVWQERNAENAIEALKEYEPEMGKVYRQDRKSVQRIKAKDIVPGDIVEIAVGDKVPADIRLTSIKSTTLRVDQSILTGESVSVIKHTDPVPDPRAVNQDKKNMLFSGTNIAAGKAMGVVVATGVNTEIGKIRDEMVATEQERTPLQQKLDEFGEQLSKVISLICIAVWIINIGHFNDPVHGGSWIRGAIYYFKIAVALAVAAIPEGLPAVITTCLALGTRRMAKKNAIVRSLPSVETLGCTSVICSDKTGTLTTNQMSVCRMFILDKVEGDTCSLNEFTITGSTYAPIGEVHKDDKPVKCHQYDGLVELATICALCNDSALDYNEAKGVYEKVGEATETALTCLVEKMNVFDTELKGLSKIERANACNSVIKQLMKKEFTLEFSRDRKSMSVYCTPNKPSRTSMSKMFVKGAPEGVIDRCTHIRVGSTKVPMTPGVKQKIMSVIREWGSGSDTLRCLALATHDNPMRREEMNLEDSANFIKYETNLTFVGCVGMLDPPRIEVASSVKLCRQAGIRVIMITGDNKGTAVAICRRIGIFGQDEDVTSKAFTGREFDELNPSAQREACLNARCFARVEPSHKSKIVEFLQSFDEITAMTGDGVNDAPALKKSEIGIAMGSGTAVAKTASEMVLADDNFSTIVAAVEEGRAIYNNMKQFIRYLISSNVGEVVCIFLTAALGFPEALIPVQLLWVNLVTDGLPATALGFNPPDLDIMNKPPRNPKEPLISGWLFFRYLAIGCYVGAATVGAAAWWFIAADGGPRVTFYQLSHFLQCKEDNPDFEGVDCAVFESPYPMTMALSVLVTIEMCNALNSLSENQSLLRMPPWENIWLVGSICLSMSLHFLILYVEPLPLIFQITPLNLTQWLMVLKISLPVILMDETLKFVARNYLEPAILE

Intrinsic clearance = format: in vitro ADME, human; settings: for Thalf: human liver S9 0.5 mg/mL, 1 μM compound, NADPH, 37 °C; for microsomal CLint at 1 μM: human, liver S9 fraction, pH 7.4
SERCA2a [2] = target: T1, SERCA2a; experiment: oxalate-based Ca2+-uptake; format: biochemical, porcine; settings: cardiac SR
Summary of the method: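 Porcine left-ventricular SR vesicles (30 μg/mL) were prepared by differential centrifugation. Buffer: 50 mM MOPS, 100 mM KCl, 30 mg/mL sucrose, 10 mM potassium oxalate, 2 μM Fluo-4, free Ca2+ at pCa 8.0, 6.2 or 5.4, test compound 0.048–50 μM (two-fold series). Incubation 20 min at 22 °C, dark; 5 mM MgATP start; Fluo-4 decrease (ex 485/em 520 nm) tracked 15 min. Basal pCa 8.0 rate subtracted; Hill fit gives EC50 and % effect.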

[3] = Ca2+-ATPase [Ca2+]MAX EC50 (μM), [Ca2+]MAX (pCa 5.4), cardiac SR
[4] = Ca2+-ATPase [Ca2+]MID EC50 (μM), [Ca2+]MID (pCa 6.2), cardiac SR
[5] = Ca2+-Uptake [Ca2+]MAX EC50 (μM), [Ca2+]MAX (pCa 5.4)
[6] = Ca2+-Uptake [Ca2+]MID EC50 (μM), [Ca2+]MID (pCa 6.2)
[7] = [Ca2+]MAX (pCa 5.4), cardiac SR

Compound	Max increase (%) (SERCA2a [1]; [Ca2+]MAX (pCa 5.4))	further results
CCCN(Cc1ccccc1OC)C(=O)c1scc(C)c1C [Compound 2, N-(2-Methoxybenzyl)-3,4-dimethyl-N-propylthiophene-2-carboxamide]	47±7.1%	
CCCN(Cc1ccccc1OC)C(=O)c1cc(C)cs1 [Compound 3, N-(2-Methoxybenzyl)-4-methyl-N-propylthiophene-2-carboxamide]	45±9.2%	
CCCN(Cc1ccccc1OC)C(=O)c1ccc(Cl)s1 [Compound 6, 5-Chloro-N-(2-methoxybenzyl)-N-propylthiophene-2-carboxamide]	37±9.4%	
CCCN(Cc1ccccc1OC)C(=O)c1ccccc1C(F)(F)F [Compound 20, N-(2-Methoxybenzyl)-N-propyl-2-(trifluoromethyl)benzamide]	51% and 51±17%	
COc1ccccc1CNC(=O)c1cc(C)c(C)s1 [Compound 30, N-(2-methoxybenzyl)-4,5-dimethylthiophene-2-carboxamide]	24±9.1%	
COc1ccccc1CN(C)C(=O)c1cc(C)c(C)s1 [Compound 31, N-(2-Methoxybenzyl)-N,4,5-trimethylthiophene-2-carboxamide]	52±9.2%	
COc1ccccc1CN(C(=O)c1cc(C)c(C)s1)C(C)C [Compound 34, N-Isopropyl-N-(2-methoxybenzyl)-4,5-dimethylthiophene-2-carboxamide]	43±7.9%	
COc1ccccc1CN(C(=O)c1cc(C)c(C)s1)C1CC1 [Compound 35, N-Cyclopropyl-N-(2-methoxybenzyl)-4,5-dimethylthiophene-2-carboxamide]	46±8.9%	
COc1ccccc1CN(CCO)C(=O)c1cc(C)c(C)s1 [Compound 36, N-(2-Hydroxyethyl)-N-(2-methoxybenzyl)-4,5-dimethylthiophene-2-carboxamide]	abolished	
COc1ccccc1CN(CCCF)C(=O)c1cc(C)c(C)s1 [Compound 39, N-(3-Fluoropropyl)-N-(2-methoxybenzyl)-4,5-dimethylthiophene-2-carboxamide]	22% and 22±8.6%	
COc1ccccc1CN(CCC(F)F)C(=O)c1cc(C)c(C)s1 [Compound 40, N-(3,3-Difluoropropyl)-N-(2-methoxybenzyl)-4,5-dimethylthiophene-2-carboxamide]	91% and 91±12.6%	
COc1ccccc1CN(CCC(F)(F)F)C(=O)c1cc(C)c(C)s1 [Compound 41, N-(2-Methoxybenzyl)-4,5-dimethyl-N-(3,3,3-trifluoropropyl)thiophene-2-carboxamide]	75% and 75±8.6%	
COc1cccc2c1CN(C(=O)c1cc(C)c(C)s1)CC2 [Compound 42, (4,5-diMethylthiophen-2-yl)(8-methoxy-3,4-dihydroisoquinolin-2(1H)-yl)methanone]	22% and 22±6.4%	
CCCN(Cc1ccccc1)C(=O)c1cc(C)c(C)s1 [Compound 44, N-Benzyl-4,5-dimethyl-N-propylthiophene-2-carboxamide]	abolished activity	
CCCN(Cc1ccccc1F)C(=O)c1cc(C)c(C)s1 [Compound 48, N-(2-Fluorobenzyl)-4,5-dimethyl-N-propylthiophene-2-carboxamide]	89% and 89±24%	
CCCN(Cc1ccncc1F)C(=O)c1cc(C)c(C)s1 [Compound 50, N-((3-Fluoropyridin-4-yl)methyl)-4,5-dimethyl-N-propylthiophene-2-carboxamide]	ablated activity	
CCN(Cc1ccccc1OC)C(=O)c1cccc(Br)c1F [Compound 52, 3-Bromo-N-ethyl-2-fluoro-N-(2-methoxybenzyl)benzamide]	46±7.4%	
CCN(Cc1ccccc1OC)C(=O)c1ccc(F)c(Br)c1 [Compound 53, 3-Bromo-N-ethyl-4-fluoro-N-(2-methoxybenzyl)benzamide]	45±8.4%	
CCN(Cc1ccccc1OC)C(=O)c1cc(F)c(C)c(Br)c1 [Compound 54, 3-Bromo-N-ethyl-5-fluoro-N-(2-methoxybenzyl)-4-methylbenzamide]		Max decrease (%) (SERCA2a [1]; [Ca2+]MAX (pCa 5.4)): −70±3.4%; inhibition at 50 µM (SERCA2a [1]; read-out: inhibition of Ca2+-ATPase activity): 70%

The next lines start with results.

Max increase (%) (SERCA2a [1]; [Ca2+]MAX (pCa 5.4))	Compound	further results
30±14%	CCCN(Cc1ccccc1OC)C(=O)c1cccs1 [Compound 4, N-(2-Methoxybenzyl)-N-propylthiophene-2-carboxamide]	
29±8.4%	CCCN(Cc1ccccc1OC)C(=O)c1ccsc1 [Compound 5, N-(2-Methoxybenzyl)-N-propylthiophene-3-carboxamide]	
76% and 76±19%	CCCN(Cc1ccccc1OC)C(=O)c1cc2ccccc2s1 [Compound 7, N-(2-Methoxybenzyl)-N-propylbenzo[b]thiophene-2-carboxamide]	
28±10%	CCCN(Cc1ccccc1OC)C(=O)c1ccccc1C [Compound 9, N-(2-Methoxybenzyl)-2-methyl-N-propylbenzamide]	
59±13%	CCCN(Cc1ccccc1OC)C(=O)c1cccc(C)c1 [Compound 10, N-(2-Methoxybenzyl)-3-methyl-N-propylbenzamide]	
61±7.0%	CCCN(Cc1ccccc1OC)C(=O)c1ccc(C)cc1 [Compound 11, N-(2-Methoxybenzyl)-4-methyl-N-propylbenzamide]	
40±10%	CCCN(Cc1ccccc1OC)C(=O)c1ccccc1F [Compound 12, 2-Fluoro-N-(2-methoxybenzyl)-N-propylbenzamide]	
53±17%	CCCN(Cc1ccccc1OC)C(=O)c1cccc(F)c1 [Compound 13, 3-Fluoro-N-(2-methoxybenzyl)-N-propylbenzamide]	
55±11%	CCCN(Cc1ccccc1OC)C(=O)c1ccc(F)cc1 [Compound 14, 4-Fluoro-N-(2-methoxybenzyl)-N-propylbenzamide]	
35±10%	CCCN(Cc1ccccc1OC)C(=O)c1ccccc1Cl [Compound 15, 2-Chloro-N-(2-methoxybenzyl)-N-propylbenzamide]	
61±9.4%	CCCN(Cc1ccccc1OC)C(=O)c1cccc(Cl)c1 [Compound 16, 3-Chloro-N-(2-methoxybenzyl)-N-propylbenzamide]	
64±7.6%	CCCN(Cc1ccccc1OC)C(=O)c1ccc(Cl)cc1 [Compound 17, 4-Chloro-N-(2-methoxybenzyl)-N-propylbenzamide]	
27±9.3%	CCCN(Cc1ccccc1OC)C(=O)c1ccccc1OC [Compound 18, 2-Methoxy-N-(2-methoxybenzyl)-N-propylbenzamide]	
45±14%	CCCN(Cc1ccccc1OC)C(=O)c1cccc(OC)c1 [Compound 19, 3-Methoxy-N-(2-methoxybenzyl)-N-propylbenzamide]	
46±5.5%	CCCN(Cc1ccccc1OC)C(=O)c1cccc(Br)c1 [Compound 22, 3-Bromo-N-(2-methoxybenzyl)-N-propylbenzamide]	EC50 (SERCA2a [1]; [3]): 1.5 ± 0.31 µM; EC50 (SERCA2a [1]; [4]): 1.4 ± 0.8 µM; Thalf (Intrinsic clearance): 23.8 min; microsomal CLint at 1 μM (Intrinsic clearance): 56 ± 9 µL/min/mg; EC50 (SERCA2a [2]; [5]): 0.36 ± 0.14 µM; EC50 (SERCA2a [2]; [6]): 12.4 ± 8.4 µM; Ca2+-Uptake [Ca2+]MAX % effect (SERCA2a [2]; [Ca2+]MAX (pCa 5.4)): 11±3.8%; Ca2+-Uptake [Ca2+]MAX EC50 (μM) (SERCA2a [2]; [Ca2+]MAX (pCa 5.4)): decreased
28±8.1%	CCCN(Cc1ccccc1OC)C(=O)c1ccc(Br)c(Br)c1 [Compound 23, 3,4-Dibromo-N-(2-methoxybenzyl)-N-propylbenzamide]	EC50 (SERCA2a [1]; [3]): 0.9 ± 0.38 µM; EC50 (SERCA2a [1]; [4]): 15.3 ± 4.1 µM; Max decrease (%) (SERCA2a [1]; [Ca2+]MAX (pCa 5.4)): 28±9.0%; Ca2+-ATPase [Ca2+]MAX % effect (SERCA2a [1]; [7]): 28±8.1%; Thalf (Intrinsic clearance): 15.3 min; microsomal CLint at 1 μM (Intrinsic clearance): 79 ± 19 µL/min/mg; EC50 (SERCA2a [2]; [5]): > 50 µM; EC50 (SERCA2a [2]; [6]): 9.2 ± 1.5 µM
48±4.6%	CCCN(Cc1ccccc1OC)C(=O)c1cccc(Br)c1F [Compound 24, 3-Bromo-2-fluoro-N-(2-methoxybenzyl)-N-propylbenzamide]	EC50 (SERCA2a [1]; [3]): 3.4 ± 0.29 µM; EC50 (SERCA2a [1]; [4]): 3.3 ± 1.9 µM; Ca2+-ATPase [Ca2+]MAX % effect (SERCA2a [1]; [7]): 48±4.6%; Ca2+-ATPase [Ca2+]MID % effect (SERCA2a [1]; [Ca2+]MID (pCa 6.2), cardiac SR): 25±5.6%; Thalf (Intrinsic clearance): 51.3 min; microsomal CLint at 1 μM (Intrinsic clearance): 25 ± 4 µL/min/mg; EC50 (SERCA2a [2]; [5]): 1.4 ± 0.65 µM; EC50 (SERCA2a [2]; [6]): 0.83 ± 0.3 µM; Ca2+-Uptake [Ca2+]MAX % effect (SERCA2a [2]; [Ca2+]MAX (pCa 5.4)): 12±3.0%; Ca2+-Uptake [Ca2+]MID % effect (SERCA2a [2]; [Ca2+]MID (pCa 6.2)): 8.5±3.3%
33±6.5%	CCCN(Cc1ccccc1OC)C(=O)c1cc(F)cc(Br)c1 [Compound 26, 3-Bromo-5-fluoro-N-(2-methoxybenzyl)-N-propylbenzamide]	EC50 (SERCA2a [1]; [3]): 2.2 ± 0.27 µM; EC50 (SERCA2a [1]; [4]): 2.1 ± 0.88 µM; Thalf (Intrinsic clearance): 62.4 min; microsomal CLint at 1 μM (Intrinsic clearance): 22 ± 1.1 µL/min/mg; EC50 (SERCA2a [2]; [5]): 0.54 ± 0.3 µM; EC50 (SERCA2a [2]; [6]): > 50 µM; Ca2+-Uptake [Ca2+]MAX EC50 (μM) (SERCA2a [2]; [Ca2+]MAX (pCa 5.4)): decreased
46±7.8%	CCCN(Cc1ccccc1OC)C(=O)c1cccc(Br)n1 [Compound 27, 6-Bromo-N-(2-methoxybenzyl)-N-propylpicolinamide]	
28±5.7%	CCCN(Cc1ccccc1OC)C(=O)c1cncc(Br)c1 [Compound 28, 5-Bromo-N-(2-methoxybenzyl)-N-propylnicotinamide]	
21±4.9%	CCCN(Cc1ccccc1OC)C(=O)c1ccnc(Br)c1 [Compound 29, 2-Bromo-N-(2-methoxybenzyl)-N-propylisonicotinamide]	
46±6.3%	CCN(Cc1ccccc1OC)C(=O)c1cccc(Br)c1 [Compound 51, 3-Bromo-N-ethyl-N-(2-methoxybenzyl)benzamide]	
